Experiments:
L5178Y [1] = test: Antiproliferative activity against mouse L5178Y cells after 72 hrs by MTT assay; type: cell-based
Outline: (§1)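 L5178Y-PAR and ABCB1-transfected L5178Y-MDR cells seeded at 6 × 10^3 per well. Compounds tested in 2-fold serial dilutions for 72 h. MTT in PBS was added for 4 h, then SDS (10% in 0.01 M HCl) overnight at 37 °C. OD read at 550 nm (reference 630 nm), in quadruplicate. IC50 fitted from dose–inhibition curves; mean ± SD.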

L5178Y [2] = test: Antiproliferative activity against mouse L5178Y cells harboring human ABCB1 after 72 hrs by MTT assay; type: ADME, cell-based; outline: as §1
COLO 320 = test: Cytotoxicity against human COLO320 cells after 24 hrs by MTT assay; type: cell-based; details: COLO 320, 24 h
Outline: (§2)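 Cells seeded at 1 × 10^4 per well, with adherent lines detached by trypsin-EDTA and allowed 4 h attachment at 37 °C, 5% CO2. Compounds in 2-fold serial dilutions for 24 h. MTT for 4 h, SDS/HCl solubilization overnight, OD 550 nm (ref 630 nm) in quadruplicate. Percent growth inhibition calculated vs cell and medium controls; IC50 from fitted curves.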

COLO 205 = test: Cytotoxicity against human COLO205 cells after 24 hrs by MTT assay; type: cell-based; details: COLO 205, 24 h; outline: as §2
NIH3T3 = test: Cytotoxicity against mouse NIH/3T3 cells after 24 hrs by MTT assay; type: cell-based; details: NIH3T3, 24 h; outline: as §2
MRC5 = test: Cytotoxicity against human MRC5 cells after 24 hrs by MTT assay; type: cell-based; details: MRC5, 24 h; outline: as §2
[3] = molecular target: T1, ATP-dependent translocase ABCB1 (Homo sapiens, UniProt P08183); test: Modulation of human ABCB1 expressed in mouse L5178Y cells assessed as fluorescence activity ratio at 2 uM pretreated for 10 mins followed by rhodamine 123 addition and measured after 20 mins by flow cytometry (reference value: 1.01); type: cell-based
T1 sequence (P08183 whole entry): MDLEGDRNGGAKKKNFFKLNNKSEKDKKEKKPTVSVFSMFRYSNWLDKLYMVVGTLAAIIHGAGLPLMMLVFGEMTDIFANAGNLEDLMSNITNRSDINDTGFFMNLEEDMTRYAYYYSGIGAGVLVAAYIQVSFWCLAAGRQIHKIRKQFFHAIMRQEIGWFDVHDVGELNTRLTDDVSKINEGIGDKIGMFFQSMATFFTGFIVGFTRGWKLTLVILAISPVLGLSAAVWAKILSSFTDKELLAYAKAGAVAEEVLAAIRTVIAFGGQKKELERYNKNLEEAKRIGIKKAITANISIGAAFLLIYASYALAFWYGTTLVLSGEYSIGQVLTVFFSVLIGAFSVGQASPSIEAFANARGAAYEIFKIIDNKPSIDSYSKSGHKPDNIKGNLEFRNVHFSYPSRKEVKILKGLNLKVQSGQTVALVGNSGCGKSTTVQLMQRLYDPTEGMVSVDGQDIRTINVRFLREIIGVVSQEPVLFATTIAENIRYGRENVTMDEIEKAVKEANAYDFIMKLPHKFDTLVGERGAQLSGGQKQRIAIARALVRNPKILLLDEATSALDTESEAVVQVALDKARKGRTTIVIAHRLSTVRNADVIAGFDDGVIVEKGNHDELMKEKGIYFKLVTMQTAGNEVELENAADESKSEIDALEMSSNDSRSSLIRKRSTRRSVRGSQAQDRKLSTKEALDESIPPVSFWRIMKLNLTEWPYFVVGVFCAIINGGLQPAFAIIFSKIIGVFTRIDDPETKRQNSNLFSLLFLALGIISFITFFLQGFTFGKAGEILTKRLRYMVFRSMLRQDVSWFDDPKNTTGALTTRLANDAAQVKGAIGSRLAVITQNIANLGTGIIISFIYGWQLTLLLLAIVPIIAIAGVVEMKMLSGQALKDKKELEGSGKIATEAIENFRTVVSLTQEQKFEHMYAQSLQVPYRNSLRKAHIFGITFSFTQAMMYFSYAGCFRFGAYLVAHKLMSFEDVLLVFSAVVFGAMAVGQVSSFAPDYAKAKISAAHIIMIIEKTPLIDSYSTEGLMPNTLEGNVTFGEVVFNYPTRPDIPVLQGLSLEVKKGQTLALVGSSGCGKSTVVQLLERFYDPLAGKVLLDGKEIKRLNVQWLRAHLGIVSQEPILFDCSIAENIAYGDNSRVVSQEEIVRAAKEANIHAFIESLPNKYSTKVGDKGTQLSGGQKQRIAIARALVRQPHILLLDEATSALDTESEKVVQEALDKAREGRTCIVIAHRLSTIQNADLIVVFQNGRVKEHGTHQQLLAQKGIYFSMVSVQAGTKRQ

[4] = molecular target: T1, ATP-dependent translocase ABCB1; test: Modulation of human ABCB1 expressed in mouse L5178Y cells assessed as fluorescence activity ratio at 20 uM pretreated for 10 mins followed by rhodamine 123 addition and measured after 20 mins by flow cytometry (reference value: 1.01); type: cell-based
[5] = molecular target: T1, ATP-dependent translocase ABCB1; test: Modulation of ABCB1 (unknown origin) expressed in human COLO320 cells co-expressing LRP assessed as fluorescence activity ratio at 2 uM pretreated for 10 mins followed by rhodamine 123 addition and measured after 20 mins by flow cytometry (reference value: 0.79); type: cell-based
[6] = molecular target: T1, ATP-dependent translocase ABCB1; test: Modulation of ABCB1 (unknown origin) expressed in human COLO320 cells co-expressing LRP assessed as fluorescence activity ratio at 20 uM pretreated for 10 mins followed by rhodamine 123 addition and measured after 20 mins by flow cytometry (reference value: 0.79); type: cell-based
[7] = molecular target: T1, ATP-dependent translocase ABCB1; test: Modulation of human ABCB1 expressed in mouse L5178Y cells assessed as potentiation of doxorubicin-induced cytotoxicity by measuring combination index at ED50 measured after 48 hrs by MTT assay; type: cell-based
Outline: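 Checkerboard in L5178Y-MDR cells: doxorubicin diluted 14.7–0.1 μM along one axis, modulator diluted from 2-fold its IC50 along the other, at fixed ratios. Cells at 2 × 10^5/mL, 48 h, MTT read-out. Dose–response curves fitted by Chou median-effect equation, keeping only r > 0.90. CI at 50% inhibition given as mean ± SD of three CI values from different drug ratios.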

[8] = molecular target: T1, ATP-dependent translocase ABCB1; test: Modulation of human ABCB1 expressed in mouse L5178Y cells assessed as fluorescence activity ratio at 0.2 uM pretreated for 10 mins followed by rhodamine 123 addition and measured after 20 mins by flow cytometry (reference value: 1.01); type: cell-based
[9] = molecular target: T1, ATP-dependent translocase ABCB1; test: Modulation of ABCB1 (unknown origin) expressed in human COLO320 cells co-expressing LRP assessed as fluorescence activity ratio at 0.2 uM pretreated for 10 mins followed by rhodamine 123 addition and measured after 20 mins by flow cytometry (reference value: 0.79); type: cell-based

| Structure (SMILES) | Ratio [3] | Ratio [4] | Ratio [5] | Ratio [6] | Ratio [8] | Ratio [9] | IC50 (L5178Y [1]) [µM] | IC50 (L5178Y [2]) [µM] | IC50 (COLO 320) [µM] | IC50 (COLO 205) [µM] | IC50 (NIH3T3) [µM] | IC50 (MRC5) [µM] | CI [7] |
| --- | --- | --- | --- | --- | --- | --- | --- | --- | --- | --- | --- | --- | --- |
| C[C@H](C/C=C/C(C)(C)O)[C@H]1CC[C@@]2(C)[C@@H]3CC[C@H]4C(C)(C)[C@@H](O)CC[C@@]45C[C@@]35CC[C@]12C | 10.68 | 67.05 | 1.26 | 3.45 |  |  | > 10 | > 10 | > 10 | > 10 | > 10 | > 10 |  |
| C=C(C)[C@H](O)CC[C@@H](C)[C@H]1CC[C@@]2(C)[C@@H]3CC[C@H]4C(C)(C)[C@@H](O)CC[C@@]45C[C@@]35CC[C@]12C | 5.91 | 43.58 | 0.77 | 5.91 |  |  | > 10 | > 10 | > 10 | > 10 | > 10 | > 10 |  |
| C=C(CC[C@@H](C)[C@H]1CC[C@@]2(C)C(=O)[C@@]3(CC[C@]12C)[C@@H](O)C[C@H]1[C@H](C)[C@@H](O)CC[C@@]13C)C(C)C | 54.38 | 96.02 | 2.27 | 8 | 43.75 | 1.68 | > 10 | > 10 | > 10 | > 10 | > 10 | > 10 | 0.872 |
| CC1=C2C=C3CC[C@@H]4C(C)(C)/C(=N/OC(=O)c5ccco5)CC[C@@]4(C)[C@@H]3C[C@H]2OC1=O | 2.1 | 40.69 |  |  |  |  | > 10 | > 10 |  |  |  |  | 0.454 |
| CC[C@H](CC[C@@H](C)[C@H]1CC[C@H]2[C@@H]3CCC4=CC(=O)CC[C@]4(C)[C@H]3CC[C@]12C)C(C)C | 2.51 | 22.56 | 0.97 | 1.34 |  |  | > 10 | > 10 | > 10 | > 10 | > 10 | > 10 |  |
| CC1=C2C=C3CC[C@@H]4C(C)(C)C(=O)CC[C@@]4(C)[C@@H]3C[C@H]2OC1=O [HELIOSCOPINOLIDE E] | 1.84 | 10.23 | 0.44 | 0.98 |  |  | > 10 | > 10 | > 10 | > 10 | > 10 | > 10 | 0.367 |

Second part, led by results:

| Ratio [3] | Ratio [4] | Ratio [5] | Ratio [6] | Ratio [8] | Ratio [9] | Structure (SMILES) | IC50 (L5178Y [1]) [µM] | IC50 (L5178Y [2]) [µM] | IC50 (COLO 320) [µM] | IC50 (COLO 205) [µM] | IC50 (NIH3T3) [µM] | IC50 (MRC5) [µM] | CI [7] |
| --- | --- | --- | --- | --- | --- | --- | --- | --- | --- | --- | --- | --- | --- |
| 0.96 | 4.88 |  |  |  |  | CC1=C2C=C3CC[C@@H]4C(C)(C)/C(=N/O)CC[C@@]4(C)[C@@H]3C[C@H]2OC1=O | > 10 | > 10 |  |  |  |  | 0.477 |
| 5.78 | 56.37 |  |  |  |  | CC1=C2C=C3CC[C@@H]4C(C)(C)/C(=N/OC(=O)c5ccccc5)CC[C@@]4(C)[C@@H]3C[C@H]2OC1=O | > 10 | > 10 |  |  |  |  | 0.152 |
| 3.02 | 38.64 |  |  |  |  | CC(=O)O/N=C1\CC[C@@]2(C)[C@@H]3C[C@H]4OC(=O)C(C)=C4C=C3CC[C@@H]2C1(C)C | > 10 | > 10 |  |  |  |  | 0.501 |
| 1.36 | 10.38 |  |  |  |  | CCCC(=O)O/N=C1\CC[C@@]2(C)[C@@H]3C[C@H]4OC(=O)C(C)=C4C=C3CC[C@@H]2C1(C)C | > 10 | > 10 |  |  |  |  | 0.387 |
| 1.09 | 7.09 |  |  |  |  | CC1=C2C=C3CC[C@@H]4C(C)(C)/C(=N/OC(=O)c5cccs5)CC[C@@]4(C)[C@@H]3C[C@H]2OC1=O | > 10 | > 10 |  |  |  |  | 0.324 |
| 6.14 | 30.68 | 1.09 | 1.84 |  |  | C=C(CC[C@@H](C)[C@H]1CC[C@@]2(C)C3=C(C(=O)C[C@]12C)[C@@]1(C)CC[C@H](O)[C@@H](C)[C@@H]1CC3=O)C(C)C | > 10 | > 10 | > 10 | > 10 | > 10 | > 10 |  |
| 1.7 | 8.18 | 1.73 | 6.78 |  |  | CC1=C2C=C3CC[C@@H]4C(C)(C)[C@@H](O)CC[C@@]4(C)[C@@H]3C[C@H]2OC1=O [HELIOSCOPINOLIDE B] | > 10 | > 10 | > 10 | > 10 | > 10 | > 10 | 0.652 |
| 1.06 | 1.7 | 2.1 | 4.71 |  |  | CC1(C)CC[C@]2(C(=O)O)CC[C@]3(C)C(=CC[C@@H]4[C@@]5(C)CC[C@H](O)C(C)(C)[C@@H]5CC[C@]43C)[C@@H]2C1 [OLEANOLIC_ACID] | > 10 | > 10 | > 10 | > 10 | > 10 | > 10 |  |
